Results as given in ChEMBL document CHEMBL3352191, “Synthesis of sulfonamides with effective inhibitory action against Porphyromonas gingivalis γ-carbonic anhydrase” (Bioorg Med Chem Lett, 2014).

Test: Inhibition of Porphyromonas gingivalis gamma-carbonic anhydrase expressed in Escherichia coli preincubated for 15 mins by stopped flow CO2 hydration assay
Summary of the method: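 CO2 hydration followed by stopped-flow with phenol red (0.2 mM) read at 557 nm. Buffer was 20 mM Hepes pH 7.4 with 20 mM NaBF4 for ionic strength, and CO2 was 1.7–17 mM. Initial rates came from ≥6 traces of the first 5–10% of reaction over 10–100 s, with uncatalyzed rate subtracted. Inhibitor was diluted in water from 10 mM stock and preincubated with enzyme 15 min at rt. KI came from nonlinear least squares plus Cheng–Prusoff, mean of ≥3 determinations.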

Question: For `CC(=O)NC(CCCCNC(=O)OC(C)(C)C)C(=O)Nc1cccc(S(N)(=O)=O)c1` (stereo not given), which Ki is on record?
Answer: 0.0542 µM

Question: With `CC(C)(C)OC(=O)NCCCC(=O)NCc1ccc(S(N)(=O)=O)cc1` as the compound, how does the Ki read?
Answer: 0.49 µM

Question: With `CC(C)(C)OC(=O)NCCCC(=O)NCCc1ccc(S(N)(=O)=O)cc1` as the compound, how does the Ki read?
Answer: 0.233 µM

Question: Which Ki does the source give for `NCCCC(=O)NCc1ccc(S(N)(=O)=O)cc1` here?
Answer: 0.0427 µM

Question: With `NCCCC(=O)NCCc1ccc(S(N)(=O)=O)cc1` as the compound, how does the Ki read?
Answer: 0.0659 µM

Question: With `CC(C)(C)OC(=O)/N=C(\NCCCC(=O)NCc1ccc(S(N)(=O)=O)cc1)NC(=O)OC(C)(C)C` as the compound, how does the Ki read?
Answer: 0.074 µM

Question: For `CC(C)(C)OC(=O)/N=C(\NCCCC(=O)NCCc1ccc(S(N)(=O)=O)cc1)NC(=O)OC(C)(C)C`, which Ki is on record?
Answer: 0.0906 µM

Question: For `N=C(N)NCCCC(=O)NCc1ccc(S(N)(=O)=O)cc1`, which Ki is on record?
Answer: 0.887 µM

Question: Which Ki does the source give for `N=C(N)NCCCC(=O)NCCc1ccc(S(N)(=O)=O)cc1` here?
Answer: 0.0401 µM

Question: With `CC(=O)NC(CCCCNC(=O)OC(C)(C)C)C(=O)NCc1ccc(S(N)(=O)=O)cc1` (stereo not given) as the compound, how does the Ki read?
Answer: 0.089 µM

Question: Which Ki does the source give for `CC(=O)NC(CCCCNC(=O)OC(C)(C)C)C(=O)NCCc1ccc(S(N)(=O)=O)cc1` (stereo not given) here?
Answer: 0.312 µM

Question: With `CC(=O)NC(CCCCN)C(=O)NCc1ccc(S(N)(=O)=O)cc1` (stereo not given) as the compound, how does the Ki read?
Answer: 0.0741 µM

Question: Which Ki does the source give for `CC(=O)NC(CCCCN)C(=O)NCCc1ccc(S(N)(=O)=O)cc1` (stereo not given) here?
Answer: 0.0705 µM

Question: With `CC(=O)NC(CCCCN/C(=N/C(=O)OC(C)(C)C)NC(=O)OC(C)(C)C)C(=O)NCc1ccc(S(N)(=O)=O)cc1` (stereo not given) as the compound, how does the Ki read?
Answer: 0.0776 µM

Question: Which Ki does the source give for `CC(=O)NC(CCCCN/C(=N/C(=O)OC(C)(C)C)NC(=O)OC(C)(C)C)C(=O)NCCc1ccc(S(N)(=O)=O)cc1` (stereo not given) here?
Answer: 0.0608 µM

Question: With `CC(=O)NC(CCCCNC(=N)N)C(=O)NCc1ccc(S(N)(=O)=O)cc1` (stereo not given) as the compound, how does the Ki read?
Answer: 0.0807 µM

Question: Which Ki does the source give for `CC(=O)NC(CCCCNC(=N)N)C(=O)NCCc1ccc(S(N)(=O)=O)cc1` (stereo not given) here?
Answer: 0.37 µM

Question: With `CC(C)(C)OC(=O)NCCCC(=O)Nc1cccc(S(N)(=O)=O)c1` as the compound, how does the Ki read?
Answer: 1.24 µM

Question: With `CC(C)(C)OC(=O)NCCCC(=O)Nc1ccc(S(N)(=O)=O)cc1` as the compound, how does the Ki read?
Answer: 0.056 µM

Question: With `COC(=O)C(CCCCNC(=O)OCc1ccccc1)NC(=O)c1ccc(S(N)(=O)=O)cc1` (stereo not given) as the compound, how does the Ki read?
Answer: 0.0854 µM
